The source of these data is ChEMBL document CHEMBL1123379, “Cardiotonic agents. 2. Synthesis and structure-activity relationships in a new class of 6-, 7-, and 8-pyridyl-2(1H)-quinolone derivatives” (1986).

Test [1] is filed under the species Cavia porcellus. Put plainly: Positive inotropic effect in isolated left guinea pig atria. The format is functional. Particulars: read-out: ED50 (the source's name). Summed up:
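Isolated left atria from guinea pigs of either sex (300–800 g), reserpine-pretreated (5 mg/kg ip) 24 h before death. Atria paced electrically at 2.5 Hz, 5 ms square pulses, voltage 50% above threshold; bath contained phentolamine 3.15×10^-4 mM. Isoprenaline dose-response curve run first to validate each preparation. Positive inotropy from dose-response curves; ED50 (mol·L⁻¹, dose giving 50% of maximum effect) by Ariens–Van Rossum method.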

The species named for test [2] is Cavia porcellus. Put plainly: Intrinsic activity calculated as the ratio of the maximum response to the compound to the maximum response to isoprenaline. The format is functional.

The structures appear in SMILES notation.

In the case of `Oc1ccc2ccc(-c3cccnc3)cc2n1`, in the test listed under Cavia porcellus [1], the EC50 was found to be 8.3 µM. The Intrinsic activity in the test listed under Cavia porcellus [2] is on record as 0.67.

Consider `O=C1CCc2cc(-c3ccccn3)ccc2N1`, for which, in the test filed under Cavia porcellus [1], the EC50 was found to be 2.55 µM. The Intrinsic activity in the test listed under Cavia porcellus [2] was 0.29.

Take `O=c1ccc2cc(-c3cccnc3)ccc2n1CCN1CCOCC1`: the EC50 in the test listed under Cavia porcellus [1] was 22 µM. Also, the Intrinsic activity in the test listed under Cavia porcellus [2] is listed as 0.58.

Take `Oc1ccc2cc(-c3ccccn3)cc(O)c2n1`: the EC50 in the test filed under Cavia porcellus [1] stood at 19 µM. Moreover, in the test filed under Cavia porcellus [2], the Intrinsic activity is 0.51.

Regarding `COc1cc(-c2ccncc2)cc2ccc(O)nc12`, the EC50 in the test listed under Cavia porcellus [1] was found to be 5 µM. Moreover, the Intrinsic activity in the test filed under Cavia porcellus [2] is 0.88.

As to `COc1cc(-c2cccnc2)cc2ccc(O)nc12`, the EC50 in the test listed under Cavia porcellus [1] worked out at 6.5 µM. The Intrinsic activity in the test filed under Cavia porcellus [2] is on record as 0.57.

As for `COc1cc(-c2ccncc2)cc2c1NC(=O)CC2`, the EC50 in the test listed under Cavia porcellus [1] worked out at 6.5 µM. In addition, in the test filed under Cavia porcellus [2], the Intrinsic activity is 0.68.

Take `Oc1ccc2cc(-c3ccncc3)cc(Cl)c2n1`: in the test filed under Cavia porcellus [1], the EC50 stood at 0.38 µM. The Intrinsic activity in the test listed under Cavia porcellus [2] was 0.78.

`c1cncc(-c2ccc3nc(OCCN4CCOCC4)ccc3c2)c1`: the EC50 in the test listed under Cavia porcellus [1] worked out at 15 µM. The Intrinsic activity in the test listed under Cavia porcellus [2] is listed as 0.23.

As to `O=C1CCc2cc(-c3ccncc3)ccc2N1`, the EC50 in the test listed under Cavia porcellus [1] was 14 µM. Moreover, the Intrinsic activity in the test listed under Cavia porcellus [2] is 0.56.

For the compound `O=C1CCc2cc(-c3cccnc3)ccc2N1`, the EC50 in the test filed under Cavia porcellus [1] was 1.3 µM. Also, the Intrinsic activity in the test filed under Cavia porcellus [2] is reported as 0.67.

For `Oc1ccc2cc(-c3ccncc3)ccc2n1`, the EC50 in the test listed under Cavia porcellus [1] was found to be 2.5 µM. Besides, the Intrinsic activity in the test filed under Cavia porcellus [2] is given as 0.45.

Take `Oc1ccc2cc(-c3ccccn3)ccc2n1`: the EC50 in the test filed under Cavia porcellus [1] came to 15 µM. Further, in the test listed under Cavia porcellus [2], the Intrinsic activity was 0.67.

In the case of `Oc1ccc2cc(-c3cccnc3)ccc2n1`, in the test listed under Cavia porcellus [1], the EC50 was determined as 0.52 µM. Also, the Intrinsic activity in the test filed under Cavia porcellus [2] was 0.67.

Regarding `Nc1cc(Cl)c2nc(O)ccc2c1`, in the test filed under Cavia porcellus [1], the EC50 was found to be 100 µM. For the same compound, the Intrinsic activity in the test listed under Cavia porcellus [2] is listed as 0.54.

Take `COc1cc(-c2cccnc2)cc2c(C)cc(O)nc12`: the EC50 in the test filed under Cavia porcellus [1] was 16 µM. The Intrinsic activity in the test listed under Cavia porcellus [2] was 0.81.

`Oc1ccc2cccc(-c3cccnc3)c2n1`: the EC50 in the test filed under Cavia porcellus [1] turned out to be 140 µM. In addition, the Intrinsic activity in the test filed under Cavia porcellus [2] is 0.41.

For the compound `COc1cc(-c2ccccn2)cc2ccc(O)nc12`, the EC50 in the test filed under Cavia porcellus [1] is 9.2 µM. Also, the Intrinsic activity in the test filed under Cavia porcellus [2] is listed as 0.72.

Regarding `COc1cc(-c2ccccn2)cc2c1NC(=O)CC2`, the EC50 in the test filed under Cavia porcellus [1] came to 6.4 µM. The Intrinsic activity in the test filed under Cavia porcellus [2] was 0.71.

Turning to `COc1cc(-c2cccnc2)cc2c1NC(=O)CC2`, the EC50 in the test filed under Cavia porcellus [1] was determined as 34 µM. The Intrinsic activity in the test filed under Cavia porcellus [2] was 0.68.

For `Oc1ccc2cc(-c3cccnc3)cc(Cl)c2n1`, in the test filed under Cavia porcellus [1], the EC50 worked out at 0.28 µM. Besides, in the test listed under Cavia porcellus [2], the Intrinsic activity is recorded as 0.68.

For `Oc1ccc2cc(-c3ccccn3)cc(Cl)c2n1`, in the test listed under Cavia porcellus [1], the EC50 worked out at 2.05 µM. Besides, the Intrinsic activity in the test listed under Cavia porcellus [2] is listed as 0.75.

For `Cn1c(=O)ccc2cc(-c3cccnc3)ccc21`, the EC50 in the test filed under Cavia porcellus [1] is 110 µM. Moreover, the Intrinsic activity in the test listed under Cavia porcellus [2] is recorded as 0.33.

On to `Cc1cc(C)c(-c2ccc3nc(O)ccc3c2)c(C)n1`, for which, in the test filed under Cavia porcellus [1], the EC50 stood at 1.05 µM. Also, in the test listed under Cavia porcellus [2], the Intrinsic activity is on record as 0.38.

For the compound `COc1cc(-c2ccccn2)cc2c(C)cc(O)nc12`, the EC50 in the test filed under Cavia porcellus [1] came out at 4.85 µM. In addition, the Intrinsic activity in the test filed under Cavia porcellus [2] is recorded as 0.74.

Take `COc1cc(-c2ccncc2)cc2c(C)cc(O)nc12`: the EC50 in the test listed under Cavia porcellus [1] is 7 µM. The Intrinsic activity in the test filed under Cavia porcellus [2] is reported as 0.5.

In the case of `Oc1ccc2cc(-c3cccnc3)cc(O)c2n1`, the EC50 in the test filed under Cavia porcellus [1] turned out to be 0.75 µM. In addition, the Intrinsic activity in the test filed under Cavia porcellus [2] is recorded as 0.72.

As to `CC(C)NCC(O)c1ccc(O)c(O)c1` (configuration not stated) [ISOPROTERENOL], the Intrinsic activity in the test listed under Cavia porcellus [2] is listed as 1.

For the compound `Cc1[nH]c(=O)c(C#N)cc1-c1ccncc1` [MILRINONE], the EC50 in the test filed under Cavia porcellus [1] was 14 µM. In the test listed under Cavia porcellus [2], the Intrinsic activity is listed as 0.67.
